Source: ChEMBL document CHEMBL3393037, “Design, synthesis, and biological evaluation of aminothiazole derivatives against the fungal pathogens Histoplasma capsulatum and Cryptococcus neoformans” (Bioorg Med Chem, 2015)
Converted amounts (≈) assume the structure as drawn.

Experiments:
[1] = Antifungal activity against Histoplasma capsulatum G217B ATCC 26032 assessed as inhibition of visible growth after 5 days; type: functional
How it was run: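 Wild-type G217B yeasts kept in HMM at 37 °C under 5% CO2. Wells held 2×10^5 yeasts (hemocytometer count) with a two-fold dilution series from 40 to 0.078 µM, at 1% DMSO in the top dilution. Plates were agitated twice daily and growth followed by A595 over 5 days. MIC is the lowest concentration with no visible growth on visual inspection of the plates.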

Cryptococcus neoformans = experiment: Antifungal activity against Cryptococcus neoformans MATalpha serotype A strain H99 assessed as inhibition of visible growth after 5 days; type: functional; details: MATalpha serotype A strain H99, 120 h
[2] = Selectivity index, ratio of MIC50 for human HepG2 cells to MIC50 for Histoplasma capsulatum strain G217B ATCC 26032
[3] = Cytotoxicity against human HepG2 cells after 72 hrs by crystal violet staining method; type: cell-based; details: for CC50 at 72 h: read-out: MIC50
How it was run: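 HepG2 cells in MEM with 10% FBS and 2 mM L-glutamine were seeded at 1×10^4 per well and left to adhere overnight. Compound was added at 0.3 to 80 µM for 72 h. Cells were fixed in 3% paraformaldehyde, stained with 0.1% crystal violet, and the dye taken up in 10% acetic acid and read at A590. Values were normalised to DMSO-matched controls, in triplicate.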

[4] = Cytotoxicity against mouse P388D1 […] cells after 48 hrs by crystal violet staining method; type: cell-based; details: P388D1, 48 h

Structure (SMILES) | MIC [1] [µM] | MIC50 [1] [µM] | MIC (Cryptococcus neoformans) [µM] | MIC50 (Cryptococcus neoformans) [µM] | Ratio [2] | CC50 at 72 h [3] [µM] | MCC at 72 h ([3]; read-out: MIC) [µM] | IC50 [4] [µM]
O=C(CCC1CCCCC1)Nc1ncc(Cc2ccccc2Cl)s1 | 2.5 (≈ 0.907 µg/mL) | 0.9 (≈ 0.327 µg/mL) | > 20 | > 10 |  |  |  | 
CN1CCC(C(=O)Nc2ncc(Cc3ccccc3)s2)CC1 | > 20 | > 10 |  |  |  |  |  | 
O=C(Nc1ncc(Cc2ccccc2)s1)N1CCCC1 | > 20 | > 10 |  |  |  |  |  | 
O=C(CCC1CCCCC1)Nc1ncc(CCc2ccccc2)s1 | 2.5 (≈ 0.856 µg/mL) | 0.7 (≈ 0.24 µg/mL) | > 20 | > 10 | >50 | > 40 |  | 
O=C(Nc1ncc(CC2CCCCC2)s1)c1ccccc1 | 10 (≈ 3 µg/mL) | 4.6 (≈ 1.38 µg/mL) |  |  |  |  |  | 
CC(C)C(=O)Nc1ncc(Cc2ccccc2)s1 | 20 (≈ 5.21 µg/mL) | 6.7 (≈ 1.74 µg/mL) |  |  |  |  |  | 
O=C(CCC1CCCCC1)Nc1ncc(Cc2ccccc2F)s1 | 2.5 (≈ 0.866 µg/mL) | 1 (≈ 0.346 µg/mL) | > 20 | > 10 |  |  |  | 
CN(C(=O)CCC1CCCCC1)c1ncc(Cc2ccccc2)s1 | > 20 | > 10 |  |  |  |  |  | 
O=C(Nc1ncc(Cc2ccccc2)s1)C1CCCCC1 | 5 (≈ 1.5 µg/mL) | 1.6 (≈ 0.481 µg/mL) | 5 (≈ 1.5 µg/mL) | 1.3 (≈ 0.391 µg/mL) | >21 | > 40 |  | 
O=C(CCC1CCCCC1)Nc1ncc(Cc2cccc3ccccc23)s1 | 1.3 (≈ 0.492 µg/mL) | 0.4 (≈ 0.151 µg/mL) | > 20 | > 10 | >100 | > 40 |  | 
CC(C)C(=O)Nc1ncc(Cc2cccc3ccccc23)s1 | 2.5 (≈ 0.776 µg/mL) | 1.5 (≈ 0.466 µg/mL) | > 20 | > 10 |  |  |  | 
Nc1ncc(Cc2ccccc2)s1 | > 20 | > 10 |  |  |  |  |  | 
O=C(Nc1nc(C23CC4CC(CC(C4)C2)C3)cs1)C1CCCCC1 | 5 (≈ 1.72 µg/mL) | 2.5 (≈ 0.861 µg/mL) | > 20 | > 10 |  |  |  | 
O=C(Nc1ncc(Cc2cccc3ccccc23)s1)c1ccccc1 | > 20 | > 10 |  |  |  |  |  | 
NC(=O)c1cc(-c2ccccc2)sc1NC(=O)c1ccc2c(c1)OCCO2 |  | 2.5 (≈ 0.951 µg/mL) |  |  |  |  | 10 | 
O=C(Nc1ncc(Cc2ccccc2)s1)C(F)(F)F | > 20 | > 10 |  |  |  |  |  | 
O=C(CCC1CCCCC1)Nc1ncc(Cc2ccccc2)s1 | 1.3 (≈ 0.427 µg/mL) | 0.7 (≈ 0.23 µg/mL) | > 20 | > 10 | >44 | > 40 |  | 

Structure (SMILES) | MIC [1] [µM] | MIC50 [1] [µM] | MIC (Cryptococcus neoformans) [µM] | MIC50 (Cryptococcus neoformans) [µM] | Ratio [2] | CC50 at 72 h [3] [µM] | MCC at 72 h ([3]; read-out: MIC) [µM] | IC50 [4] [µM]
O=C(Nc1ncc(Cc2cccc3ccccc23)s1)C(F)(F)F | > 20 | > 10 |  |  |  |  |  | 
O=C(CC1CCCCC1)Nc1ncc(CC2CCCCC2)s1 | > 20 | > 10 |  |  |  |  |  | 
O=C(Nc1ncc(Cc2cccc3ccccc23)s1)C1CCCC1 | 1.3 (≈ 0.437 µg/mL) | 0.8 (≈ 0.269 µg/mL) | 1.3 (≈ 0.437 µg/mL) | 0.8 (≈ 0.269 µg/mL) | >57 | > 40 |  | 
O=C(CCC1CCCCC1)Nc1ncc(Cc2ccc3ccccc3c2)s1 | > 20 | > 10 |  |  |  |  |  | 
O=C(Nc1ncc(Cc2ccc(F)cc2)s1)C1CCCCC1 | 20 (≈ 6.37 µg/mL) | 4.4 (≈ 1.4 µg/mL) |  |  |  |  |  | 
O=C(Nc1ncc(Cc2ccc3ccccc3c2)s1)c1ccccc1 | > 20 | > 10 |  |  |  |  |  | 
O=C(Nc1ncc(Cc2cccc3ccccc23)s1)C12CC3CC(CC(C3)C1)C2 | > 20 | > 10 |  |  |  |  |  | 
O=C(Nc1ncc(Cc2cccc3ccccc23)s1)C1CCCCC1 | 0.6 (≈ 0.21 µg/mL) | 0.4 (≈ 0.14 µg/mL) | 0.6 (≈ 0.21 µg/mL) | 0.4 (≈ 0.14 µg/mL) | 97 | 39 |  | 54
O=C(CCC1CCCCC1)Nc1ncc(Cc2cccc(C(F)(F)F)c2)s1 | > 20 | > 10 |  |  |  |  |  | 
O=C(CCC1CCCCC1)Nc1ncc(CC2CCCCC2)s1 | 5 (≈ 1.67 µg/mL) | 0.8 (≈ 0.268 µg/mL) | > 20 | 9.6 (≈ 3.21 µg/mL) |  |  |  | 
O=C(Nc1nc(C23CC4CC(CC(C4)C2)C3)cs1)c1ccccc1 | 10 (≈ 3.38 µg/mL) | 3.1 (≈ 1.05 µg/mL) | 20 (≈ 6.77 µg/mL) | 8.3 (≈ 2.81 µg/mL) |  |  |  | 
O=C(CCC1CCCCC1)Nc1ncc(Cc2ccc(F)cc2)s1 | > 20 | > 10 |  |  |  |  |  | 
Cc1nc(NC(=O)CCC2CCCCC2)sc1Cc1ccccc1 | > 20 | > 10 |  |  |  |  |  | 
O=C(CCC1CCCCC1)Nc1ncc(-c2ccccc2)s1 | > 20 | > 10 |  |  |  |  |  | 
O=C(Nc1ncc(Cc2ccccc2)s1)C1COc2ccccc2C1 (stereo not given) | > 20 | > 10 |  |  |  |  |  | 
O=C(Nc1ncc(Cc2ccccc2)s1)C1CCSCC1 | 10 (≈ 3.18 µg/mL) | 4.8 (≈ 1.53 µg/mL) |  |  |  |  |  | 
O=C(Nc1ncc(Cc2ccccc2)s1)N1CCCCC1 | > 20 | > 10 |  |  |  |  |  | 
